In ChEMBL document CHEMBL1127600, “Mercaptoacyl amino acid inhibitors of atriopeptidase. 1. Structure-activity relationship studies of methionine and S-alkylcysteine derivatives” (J Med Chem, 1994) one finds Delta blood pressure and IC50 data, which are given here for ten compounds.

Test [1] relates to Rattus norvegicus. Put plainly: In vivo potentiation of ANF induced hypotension in rat, following subcutaneous dose of 30 mg/kg. The class given is functional. Summed up: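 Conscious male SHR (270–300 g) had caudal artery and jugular vein cannulae placed under ether. After at least 90 min of stabilization, ANF 103-125 or 99-126 was given as an iv bolus at a submaximal dose. 60–90 min later, drug or vehicle (0.2% aqueous methylcellulose with 20% Tris-HCl) was given sc. ANF was repeated 15 min after dosing, and the response was compared with vehicle controls. Values are means of four or more animals.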

Test [2] deals with T1, Neprilysin (Oryctolagus cuniculus, UniProt P08049).
T1 sequence (P08049 whole entry): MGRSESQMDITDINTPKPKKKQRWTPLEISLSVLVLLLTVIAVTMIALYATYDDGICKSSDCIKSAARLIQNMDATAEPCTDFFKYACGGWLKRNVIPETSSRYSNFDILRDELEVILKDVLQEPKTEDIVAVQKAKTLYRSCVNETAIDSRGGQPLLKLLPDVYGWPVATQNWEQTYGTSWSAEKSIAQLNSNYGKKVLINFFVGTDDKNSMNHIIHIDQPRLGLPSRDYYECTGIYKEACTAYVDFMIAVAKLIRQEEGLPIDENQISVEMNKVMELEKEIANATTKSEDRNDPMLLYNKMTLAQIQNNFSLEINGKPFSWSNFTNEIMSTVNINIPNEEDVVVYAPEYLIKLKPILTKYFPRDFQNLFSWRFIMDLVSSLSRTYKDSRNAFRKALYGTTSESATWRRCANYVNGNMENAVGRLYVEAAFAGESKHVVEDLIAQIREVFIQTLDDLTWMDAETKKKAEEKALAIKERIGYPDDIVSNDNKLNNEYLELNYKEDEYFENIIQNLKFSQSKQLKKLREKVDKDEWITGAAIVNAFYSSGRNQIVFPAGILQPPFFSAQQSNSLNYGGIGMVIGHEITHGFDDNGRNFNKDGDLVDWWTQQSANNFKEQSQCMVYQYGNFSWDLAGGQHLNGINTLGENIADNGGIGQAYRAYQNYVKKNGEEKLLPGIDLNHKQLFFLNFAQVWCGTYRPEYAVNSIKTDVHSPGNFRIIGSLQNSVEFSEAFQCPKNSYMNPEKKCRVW
Put plainly: Ttested for its inhibitory activity against neutral endopeptidase (NEP). The method in brief: (§1)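 Purified rabbit kidney NEP (EC 24.11) was the enzyme source, with [³H]Leu-enkephalin as the substrate.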

The test system of test [3] is Rattus norvegicus. Nature of the test: Tested for in vivo Antihypertensive activity in DOCA rat by giving peroral dose of 30 mg/kg. It is filed as functional. The note with it: route oral. The method in brief:
(§2)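 Male Sprague-Dawley rats (100–150 g) had DOCA-Na hypertension induced and were used 17–21 days later if mean BP was >150 mmHg. Rats were not fasted. Mean BP was recorded after 90-min equilibration. Dosing was sc in TRIS buffer (2 mL/kg) or po in 0.4% aqueous methylcellulose (4 mL/kg). The maximum BP fall over 4 h versus vehicle controls was taken, averaged over four or more animals.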

The test system of test [4] is Rattus norvegicus. Nature of the test: Tested for in vivo Antihypertensive activity in DOCA rat by giving subcutaneous dose of 3 mg/kg. The class given is functional. The method in brief:
as §2

Test [5] concerns the target T1, Neprilysin. Nature of the test: In vitro inhibitory activity against neutral endopeptidase (NEP). Summed up: as §1
For test [6], the system named is Rattus norvegicus. Put plainly: Tested for in vivo Antihypertensive activity in DOCA rat by giving peroral dose of 1 mg/Kg. The class given is functional. The method in brief: as §2
Test [7] has as its target T2, Angiotensin-converting enzyme (Oryctolagus cuniculus, UniProt P12822).
T2 sequence (P12822 whole entry): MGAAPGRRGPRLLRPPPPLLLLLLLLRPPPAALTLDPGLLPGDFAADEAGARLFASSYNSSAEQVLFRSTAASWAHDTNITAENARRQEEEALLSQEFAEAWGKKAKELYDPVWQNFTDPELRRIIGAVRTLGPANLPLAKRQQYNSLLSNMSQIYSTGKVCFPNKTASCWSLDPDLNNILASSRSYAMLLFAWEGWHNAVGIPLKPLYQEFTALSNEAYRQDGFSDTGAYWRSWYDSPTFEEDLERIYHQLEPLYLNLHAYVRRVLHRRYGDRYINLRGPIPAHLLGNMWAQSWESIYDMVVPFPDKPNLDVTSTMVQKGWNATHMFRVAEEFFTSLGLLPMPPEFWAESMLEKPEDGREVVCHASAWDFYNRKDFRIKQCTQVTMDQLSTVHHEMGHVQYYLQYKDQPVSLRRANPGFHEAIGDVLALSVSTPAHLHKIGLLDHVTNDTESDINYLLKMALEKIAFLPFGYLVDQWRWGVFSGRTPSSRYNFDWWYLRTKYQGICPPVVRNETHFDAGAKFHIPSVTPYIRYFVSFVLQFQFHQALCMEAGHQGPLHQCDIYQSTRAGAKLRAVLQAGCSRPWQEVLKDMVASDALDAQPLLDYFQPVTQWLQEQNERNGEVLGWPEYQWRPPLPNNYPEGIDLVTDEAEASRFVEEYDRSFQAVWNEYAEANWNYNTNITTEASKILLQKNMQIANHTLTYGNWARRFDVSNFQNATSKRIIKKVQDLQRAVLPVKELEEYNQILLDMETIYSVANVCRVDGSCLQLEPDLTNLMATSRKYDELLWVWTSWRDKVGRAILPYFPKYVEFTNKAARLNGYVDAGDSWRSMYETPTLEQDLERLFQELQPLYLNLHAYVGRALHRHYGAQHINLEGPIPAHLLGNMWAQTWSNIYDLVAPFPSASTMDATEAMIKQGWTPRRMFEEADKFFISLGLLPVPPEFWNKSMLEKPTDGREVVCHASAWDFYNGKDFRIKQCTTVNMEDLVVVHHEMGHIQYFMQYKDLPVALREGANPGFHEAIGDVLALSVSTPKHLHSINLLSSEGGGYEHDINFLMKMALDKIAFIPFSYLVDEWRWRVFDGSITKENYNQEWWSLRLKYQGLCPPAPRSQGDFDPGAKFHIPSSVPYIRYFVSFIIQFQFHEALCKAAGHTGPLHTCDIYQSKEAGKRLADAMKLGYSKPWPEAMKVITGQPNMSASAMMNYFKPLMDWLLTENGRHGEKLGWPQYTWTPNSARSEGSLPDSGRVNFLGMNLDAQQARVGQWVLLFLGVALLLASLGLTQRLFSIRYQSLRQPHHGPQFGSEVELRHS
Put plainly: Tested in vitro for its inhibitory activity against angiotensin converting enzyme.

The subject of test [8] is Rattus norvegicus. Nature of the test: Tested for in vivo Antihypertensive activity in DOCA rat by giving subcutaneous dose of 30 mg/kg. It is filed as functional. The method in brief:
as §2

For test [9], the system named is Rattus norvegicus. Nature of the test: In vivo potentiation of ANF Induced Hypotension in rat was determined by giving peroral dose of 3 mg/kg. The note with it: route oral. The class given is functional.
The test system of test [10] is Rattus norvegicus. Nature of the test: In vivo potentiation of ANF Induced Hypotension in rat was determined by giving peroral dose of 10 mg/kg. The note with it: route oral. It is filed as functional.
The subject of test [11] is Rattus norvegicus. Nature of the test: Tested for in vivo Antihypertensive activity in DOCA rat by giving peroral dose of 10 mg/kg. The class given is functional. The note with it: route oral. The method in brief:
as §2

The test system of test [12] is Rattus norvegicus. Nature of the test: Tested for in vivo Antihypertensive activity in DOCA rat by giving subcutaneous dose of 1 mg/kg. The class given is functional. The method in brief: as §2
Test [13] deals with Rattus norvegicus. Nature of the test: Tested for in vivo Antihypertensive activity in DOCA rat by giving peroral dose of 3 mg/kg. The note with it: route oral. The class given is functional. The method in brief:
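Male Sprague-Dawley rats (100–150 g at preparation) made DOCA-Na hypertensive, used 17–21 days after induction if mean BP >150 mmHg, nonfasted. Drug given orally as solution or suspension in 0.4% aqueous methylcellulose (4 mL/kg). Mean BP recorded after 90-min equilibration. Value is maximum BP fall over 4 h versus vehicle-treated controls, averaged over four or more animals.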

The subject of test [14] is Rattus norvegicus. Nature of the test: Tested for in vivo Antihypertensive activity in DOCA rat by giving subcutaneous dose of 10 mg/kg. The class given is functional. Summed up: as §2
Test [15] relates to Rattus norvegicus. Nature of the test: In vivo potentiation of ANF Induced Hypotension in rat was determined by giving subcutaneous dose of 90 mg/kg ANF. The class given is functional.
The subject of test [16] is Rattus norvegicus. Nature of the test: Tested for in vivo Antihypertensive activity in DOCA rat by giving peroral dose of 1 mg/kg. The class given is functional. The note with it: route oral. Summed up: as §2
Test [17] has as its system Rattus norvegicus. Put plainly: Tested for in vivo Antihypertensive activity in DOCA rat by giving peroral dose of 3 mg/Kg. The class given is functional. Summed up:
as §2

For test [18], the system named is Rattus norvegicus. Nature of the test: Ttested for in vivo Antihypertensive activity in DOCA rat by giving subcutaneous dose of 0.1 mg/kg. The class given is functional. The method in brief: as §2

For `COc1ccc(CSC[C@@H](NC(=O)[C@H](CS)Cc2ccccc2)C(=O)O)cc1`, the Delta blood pressure in the test with Rattus norvegicus [1] came to 23 mmHg; with Rattus norvegicus [3], 0 mmHg. Also, the IC50 (as a rule, the point on the concentration scale where inhibition reaches its midpoint) on Neprilysin [2] was determined as 17 nM.
Regarding `CSCC[C@@H](NC(=O)[C@@H](CS)Cc1ccccc1C)C(=O)O`, the Delta blood pressure in the test on Rattus norvegicus [4] is 43 mmHg; with Rattus norvegicus [6], 24 mmHg. For the same compound, the IC50 against Neprilysin [5] was found to be 7 nM; in [7], 100 nM.
As for `CSCC[C@@H](NC(=O)[C@H](CSC(=O)c1ccccc1)Cc1ccccc1)C(N)=O`, the Delta blood pressure in the test on Rattus norvegicus [8] is reported as 0 mmHg; with Rattus norvegicus [9] it was 19 mmHg; with Rattus norvegicus [10], 52 mmHg.
As to `CC(=O)SC[C@H](Cc1ccccc1)C(=O)N[C@H](CSCc1ccc(C)cc1)C(=O)O`, the Delta blood pressure with Rattus norvegicus [10] came to 20 mmHg.
Regarding `Cc1ccc(CSC[C@@H](NC(=O)[C@@H](CS)Cc2cccc3ccccc23)C(=O)O)cc1`, the Delta blood pressure in the test with Rattus norvegicus [4] was 26 mmHg; in the test with Rattus norvegicus [1], 0 mmHg; in the test on Rattus norvegicus [11], 8 mmHg; in the test on Rattus norvegicus [12], 47 mmHg; in the test with Rattus norvegicus [3], 33 mmHg. For the same compound, the IC50 against Neprilysin [5] was 2 nM; in test [7], greater than 1000 nM.
Turning to `CSCC[C@@H](NC(=O)[C@H](CS)CCc1ccccc1)C(=O)O`, the IC50 against Neprilysin [5] was greater than 300 nM; in [7] it was greater than 1000 nM. The same compound yielded a Delta blood pressure in the test on Rattus norvegicus [13] of 6 mmHg.
With `Cc1ccc(CSC[C@@H](NC(=O)[C@@H](CS)Cc2ccccc2)C(=O)O)cc1C`, the Delta blood pressure in the test on Rattus norvegicus [1] is 23 mmHg. For the same compound, on Neprilysin [2], the IC50 amounted to 370 nM.
As for `O=C(N[C@H](CSCc1ccccc1)C(=O)O)[C@H](CS)Cc1ccccc1`, the Delta blood pressure in the test with Rattus norvegicus [14] amounted to 21 mmHg; in the test on Rattus norvegicus [8], 55 mmHg; in the test on Rattus norvegicus [15] it was 45 mmHg. Also, the IC50 is 32 nM against Neprilysin [5] and greater than 1000 nM in test [7].
`CCOC(=O)[C@@H](CCSC)NC(=O)[C@@H](CSC(C)=O)Cc1ccccc1C`: the IC50 was greater than 300 nM at Neprilysin [5] and 250 nM in [7]. The Delta blood pressure in the test with Rattus norvegicus [16] was 27 mmHg; in the test with Rattus norvegicus [1], 36 mmHg; in the test with Rattus norvegicus [11], 70 mmHg; in the test with Rattus norvegicus [17], 48 mmHg.
On to `CCSC[C@@H](NC(=O)[C@@H](CS)Cc1ccccc1)C(=O)O`, for which the IC50 came out at 2.4 nM against Neprilysin [5] and 28 nM in test [7]. Moreover, the Delta blood pressure with Rattus norvegicus [1] was determined as 19 mmHg; with Rattus norvegicus [11], 61 mmHg; in the test with Rattus norvegicus [18] it was 21 mmHg; with Rattus norvegicus [12] it was 22 mmHg.
